Source: the array DNA melting data of Ke et al. (doi:10.1101/2024.01.08.574731)

Assays:
[1] = folding enthalpy; higher = less favourable; fluorescence melt of hairpins on a sequencing array, two-state fit; details: sodium 0.088 M
Procedure, shortened: (§1)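 Cy3 fluorescence of library hairpins on a sequenced MiSeq flow cell, with annealed Cy3 and quencher oligos, was imaged in 50 mM Na-HEPES pH 8.0, 25 mM NaCl in 2.5 °C steps up to 60 °C. Signals were normalised to pre-quench Cy3 and to control variants. Melting temperature and folding enthalpy came from bootstrapped two-state fits, inverse-variance combined over four replicates. Fitted temperatures were raised by 9.35 °C to match UV melts.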

[2] = melting temperature; fluorescence melt of hairpins on a sequencing array, two-state fit, raised by 9.35 °C to match UV melts; details: sodium 0.088 M
Procedure, shortened: as §1

Sequence	folding enthalpy [1] [kcal/mol]	Tm [2] [°C]
CGCGGAAAAGTCCGCG ((((((....))))))	-38.4	60.9
CGCGGAAAATCCGCG ((((((...))))))	-42.4	62.3
CGCGGAAAATTCCGCG ((((((....))))))	-32	68.3
CGCGGAAAGATCCGCG ((((((....))))))	-33.8	64.2
CGCGGAACATCCGCG ((((((...))))))	-27.5	69
CGCGGAAGATCCGCG ((((((...))))))	-26.5	69.1
CGCGGACAATCCGCG ((((((...))))))	-26.4	67.7
CGCGGACGATTCCGCG ((((((....))))))	-29.1	69
CGCGGACGGATCCGCG ((((((....))))))	-28.8	68.7
CGCGGAGCTGTCCGCG ((((((....))))))	-20.9	67.1
CGCGGAGCTTTCCGCG ((((((....))))))	-20.8	68.2
CGCGGATCTCTCCGCG ((((((....))))))	-51	66.8
CGCGGATGACTCCGCG ((((((....))))))	-43.1	66.7
CGCGGCCGGAAACGGGCG (((..(((....))))))	-12.1	65.6
CGCGTCGGAAACGAGCG (((.(((....))))))	-31.7	54.9
CGCTACGGAAACGTCGCG (((.(((....))).)))	-39.3	51.9
CGCTATCGGAAACGAGCG (((..(((....))))))	-27.1	41.8
CGCTCCGGAAACGGGCG (((.(((....))))))	-32.5	54.1
CGCTCGCGGAAACGCGCG (((..(((....))))))	-7.4	61.2
CGCTCGGAAACGAATGCG ((((((....)))..)))	-23.3	45
CGCTCGGAAACGACGCG ((((((....))).)))	-34.6	51.1
CGCTCGGAAACGAGAGCG ((((((....)))..)))	-25.7	52.2
CGCTTCCGGAAACGGGCG (((..(((....))))))	-23.4	40
CGCTTCGGAAACGAGCG (((.(((....))))))	-27.1	49.3

Sequence	folding enthalpy [1] [kcal/mol]	Tm [2] [°C]
CGGACACGGAAACGTCCG (((..(((....))))))	-26	47.6
CGGACGGAAACGTACCCG ((((((....)))..)))	-14.4	34.5
CGGACGGAAACGTATCCG ((((((....)))..)))	-17.5	36.7
CGGACGGAAACGTCGCCG ((((((....)))..)))	-12.1	34.5
CGGACGGAAACGTGACCG ((((((....)))..)))	-25	38.3
CGGACGGAAACGTTCCCG ((((((....)))..)))	-15.8	37.2
CGGACGGAAACGTTCCG ((((((....))).)))	-27.5	51.2
CGGACTCGGAAACGACCG (((..(((....))))))	-17.5	32.9
CGGAGACGGAAACGTCCG (((..(((....))))))	-17.6	47.1
CGGAGCGGAAACGCCCG (((.(((....))))))	-30.6	55.6
CGGAGGAAACTCCG (((((....)))))	-20.5	57.1
CGGATTCGGAAACGACCG (((..(((....))))))	-17.8	35.7
CGGCACGGAAACGTCCCG (((.(((....))).)))	-26	42
CGGCACGGAAACGTTCCG (((.(((....))).)))	-24.5	47.9
CGGCAGAAATGCCG (((((....)))))	-31.3	64.9
CGGCAGCGGAAACGCCCG (((..(((....))))))	-21.7	47
CGGCCCGGAAACGGCCCG (((.(((....))).)))	-17.9	51.8
CGGCCGGAAACGGCTCCG ((((((....)))..)))	-8.35	33.7
CGGCCGGAAACGGGACCG ((((((....)))..)))	-25.5	47.8
CGGCCGGAAACGGGGCCG ((((((....)))..)))	-39.4	59.1
CGGCTCCGGAAACGGCCG (((..(((....))))))	-27.1	50.3
CGGCTCGGAAACGAACCG (((.(((....))).)))	-44.5	51
CGGGAGAAATCCCG (((((....)))))	-25.9	57.1
CGGGCTCGGAAACGACCG (((..(((....))))))	-22.6	40.6

Sequence	folding enthalpy [1] [kcal/mol]	Tm [2] [°C]
CGGGGTCGGAAACGACCG (((..(((....))))))	-7.49	51.9
CGGGTGCGGAAACGCCCG (((..(((....))))))	-23.4	55.7
CGGTACCGGAAACGGCCG (((..(((....))))))	-20.8	40.9
CGGTAGAAATACCG (((((....)))))	-28.2	48.6
CGGTCCGGAAACGGCCCG (((.(((....))).)))	-29.4	55.1
CGGTCGGAAACGAACCCG ((((((....)))..)))	-19.3	38.2
CGGTCGGAAACGACACCG ((((((....)))..)))	-11	38
CGGTCGGAAACGACCCCG ((((((....)))..)))	-9.36	37.3
CGGTCGGAAACGAGCCG ((((((....))).)))	-21.6	51.2
CGGTCGGAAACGAGTCCG ((((((....)))..)))	-20.6	39.4
CGGTGGCGGAAACGCCCG (((..(((....))))))	-11.5	47
CGGTGTCGGAAACGACCG (((..(((....))))))	-11.9	47.5
CGGTTACGGAAACGTCCG (((..(((....))))))	-23.3	36.1
CGGTTCCGGAAACGGCCG (((..(((....))))))	-21	43.3
CGTACACGGAAACGTACG (((..(((....))))))	-25.7	40.8
CGTACCGGAAACGGACG (((.(((....))))))	-21.2	45.7
CGTACCGGAAACGGCACG (((.(((....))).)))	-39.9	50.2
CGTACGGAAACGTAGACG ((((((....)))..)))	-17	36.6
CGTACGGAAACGTCGACG ((((((....)))..)))	-12.9	37.5
CGTACGGAAACGTGAACG ((((((....)))..)))	-15.1	37.4
CGTACGGAAACGTTACG ((((((....))).)))	-30.6	46.1
CGTAGCCGGAAACGGACG (((..(((....))))))	-8.93	31.7
CGTAGTCGGAAACGAACG (((..(((....))))))	-4.62	21.6
CGTATCGGAAACGAACG (((.(((....))))))	-24.5	36.2

Sequence	folding enthalpy [1] [kcal/mol]	Tm [2] [°C]
CGTATTCGGAAACGAACG (((..(((....))))))	-17.2	28.4
CGTCCCGGAAACGGCACG (((.(((....))).)))	-23.7	39.9
CGTCCGGAAACGGTTACG ((((((....)))..)))	-13.9	39.3
CGTGACGGAAACGTACG (((.(((....))))))	-25.3	42.5
CGTGCACGGAAACGTACG (((..(((....))))))	-8.88	33.2
CGTGCCGGAAACGGACG (((.(((....))))))	-22	48.7
CGTGCGGAAACGCACACG ((((((....)))..)))	-8.09	43.9
CGTGGGAAACCACG (((((....)))))	-34.5	58
CGTGTGAAAACACG (((((....)))))	-29.3	58.6
CGTTACCGGAAACGGACG (((..(((....))))))	-17	36.9
CGTTCCCGGAAACGGACG (((..(((....))))))	-21.6	35.3
CGTTCGGAAACGACAACG ((((((....)))..)))	-15.2	34.4
CGTTCGGAAACGACACG ((((((....))).)))	-26.9	39.3
CGTTCGGAAACGATAACG ((((((....)))..)))	-30.6	36.1
CGTTCGGAAACGATGACG ((((((....)))..)))	-20	39
CGTTGTCGGAAACGAACG (((..(((....))))))	-11.6	35.1
CGTTTCGGAAACGAACG (((.(((....))))))	-26.3	44.9
CGTTTGAAAAAACG (((((....)))))	-21.2	47.3
CTAACGAAAGTTAG (((((....)))))	-23.9	49.4
CTACCGAAAGGTAG (((((....)))))	-23.2	57.9
CTATGGAAACATAG (((((....)))))	-15.7	36.9
